HUVEC prolif 384: inhibitors of human endothelial cell proliferation; AID 648; actives 1.1% (n = 86,000); viability, % at 10 µM (by protocol); HUVEC proliferation, CellTiter-Glo luminescence, 72 h; hits give low values;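 active = viability at or below 30%; inactive = viability above 30%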
H69AR inhibit: growth inhibitors of human H69AR lung tumor cells | actives 6% (n = 85,000) | AID 598 | viability, % at 10 µM | H69AR lung tumor viability, ATP luminescence, 72 h; hits give low values;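 active = viability at or below 40%; inactive = viability above 40%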;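 also: multidrug resistant small cell line overexpressing MRP-1 efflux transporter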
HCT116 PTEN-null: suppresses growth of cells with PTEN deletion; HCT116 PTEN-null viability, CellTiter-Glo, 60 h; hits give low values; AID 827; actives 1.2% (n = 140,000); viability, % at 10 µM;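 active = viability at or below a set limit, 4 SD under the median of all tested compounds, cut at about 3.7% in these data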;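 also: PTEN knockout HCT116 line with beta catenin targeted HCT116 as companion control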
Fibroblast inh: blocks proliferation of human lung fibroblasts; actives 1.1% (n = 85,000); LL 47 human lung fibroblast viability, ATP luminescence; hits give low values; AID 719; viability, % at 10 µM;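 active = viability at or below 50% in the single dose screen; inactive = viability above 50%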;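 also: compound exposure lasted 72 h before the ATP readout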
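Assay system: human lung fibroblast line LL 47, low passage. Input: 1,150 fibroblasts seeded per well. Times: overnight cell rest, 72 h compound treatment at 37 °C. Evaluation: % viability of median cell-only signal. Technique: luminescent ATP detection, CellTiter-Glo. Control set: cell-only wells, no compound.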
HCT116 bCat-KO: beta-catenin-lacking colon tumor cell growth suppression; viability, % at 10 µM; actives 1.5% (n = 140,000); HCT116 beta-catenin knockout viability, CellTiter-Glo, 60 h; hits give low values;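 active = viability at or under a set limit, the compound median less 4 SD, cut at about 6% in these data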
Numbers stand for hits; – = inactive; · = no result shown. The sample as a whole holds a higher share of hits than the screen did.

SMILES	HUVEC prolif 384	H69AR inhibit	HCT116 PTEN-null	Fibroblast inh	HCT116 bCat-KO
Cc1ccc(C2C(C#N)=C(N)Oc3c2sc2ccccc32)o1 (stereo not drawn)	–	13	–	–	–
COc1cccc(N2CCN(C(=O)c3[nH]c(C)c(C(C)=O)c3C)CC2)c1	–	21	–	–	–
CCOC(=O)C1=C(C)C(c2ccccc2O)NC(=O)N1 (stereo not drawn)	–	–	–	–	–
Cc1nn(C)c(C)c1/C=N/N=C1\CCC2C3CCc4cc(O)ccc4C3CCC12C (stereo not drawn)	·	·	–	·	3.1
O=C(CCCCCNC(=O)c1ccccc1)N/N=C/c1ccc(O)cc1O	·	·	–	·	–
COc1ccc(N/C(N)=N/c2nc(CSc3ccc(Cl)cc3)cc(=O)[nH]2)cc1	–	16.3	–	–	–
CCOC(=O)c1c(C)[nH]c(C)c1C(=O)CSc1nnc(-c2ccc(OC(F)F)cc2)o1	–	–	–	–	–
O=C1c2ccccc2C(=O)N1CC(O)CNc1ccc(Br)cc1 (stereo not drawn)	·	·	–	·	–
O=[N+]([O-])c1cccc(C=Nc2cc3c(cc2Br)OCCO3)c1	·	·	–	·	–
Cc1ccc(S(=O)(=O)N(C)C)cc1NC(=O)CSc1ncc(C(F)(F)F)cc1Cl	·	·	–	·	1.3
CCCN1C/C(=C/c2ccc3c(c2)OCO3)C(=O)/C(=C/c2ccc3c(c2)OCO3)C1	·	·	2.2	·	2.0
CN(CC(=O)Nc1ccc(F)cc1)C(=O)COc1ccc(C(=O)c2ccccc2)cc1	·	·	–	·	–
O=C(c1cc(-c2ccncc2)nc2ccccc12)N1CCN(S(=O)(=O)/C=C/c2ccccc2)CC1	–	–	–	–	–
Cc1cnc(NC(=O)CCCc2nc3ccccc3s2)s1	29.6	–	–	35.2	–
CCOc1ccccc1C1CC(=O)Nc2cc3c(cc21)OCO3 (stereo not drawn)	·	·	–	·	–
C=C(C)COc1ccc(-c2[nH]ncc2Oc2ccccc2OC)c(O)c1	–	1.5	–	–	–
CCOC(=O)CS(=O)(=O)c1ccccc1	–	–	–	–	–
COc1cccc(Nc2nnc(SCC(=O)N(CC(C)C)CC(C)C)s2)c1	–	–	–	–	–
CCOC(=O)c1c(CN2CCN(Cc3ccccc3)CC2)n(C)c2cc(Br)c(OC)cc12	–	14	–	–	–
C=C(C)COc1ccc(-c2[nH]ncc2-c2ccccc2OC)c(O)c1	–	6.0	–	–	–
Cc1cc(C)cc(NS(=O)(=O)c2ccc3c(c2)c(=O)n(C)c(=O)n3C)c1	–	–	–	33.6	–
C=C(C)c1cccc(C(C)(C)NC(=O)N(Cc2ccccc2)Cc2ccco2)c1	–	–	–	–	–
Cc1cc(NC(=O)CSc2nc(C3CCCCC3)nc3ccccc23)no1	–	20	–	–	–
Cc1cc(C)c(C#N)c(Sc2nnnn2-c2ccccc2)n1	–	–	–	–	–
COC(=O)CC1Oc2ccc(C)cc2NC1=O (stereo not drawn)	–	–	–	–	–
SMILES	HUVEC prolif 384	H69AR inhibit	HCT116 PTEN-null	Fibroblast inh	HCT116 bCat-KO
C/C(=N\NC(=S)NCc1ccccc1)c1ccccc1	·	·	–	·	–
COc1cc(CN2CCN(c3cccc(Cl)c3)CC2)cc(OC)c1OC	–	26	–	–	–
COc1cc(C(=O)Nc2cccc(-c3nc4cc(C)cc(C)c4o3)c2)cc(OC)c1OC	·	·	–	·	–
Brc1cccc(-c2n[nH]c(-c3ccccc3)n2)c1	–	40	–	–	–
O=C(CN1CCN(S(=O)(=O)c2ccc(F)cc2)CC1)Nc1ccc2c(c1)OCCO2	–	–	–	–	–
N#Cc1cn(CC(=O)NCCc2c[nH]c3ccccc23)c2ccccc12	–	–	–	–	–
COc1ccccc1S(=O)(=O)Cc1ccc(C(=O)N2CCN(c3ccccc3)CC2)o1	–	–	–	–	–
CN1CCN(C(=O)c2ccc(COc3ccc(Cl)cc3Cl)cc2)CC1	13	–	–	–	–
CN1CCN(Cc2cc(Cl)c3cccnc3c2OC(=O)c2cccs2)CC1	·	·	–	·	3.7
Cc1cc2nc(NC3=NCN(CCCN4CCOCC4)CN3)nc(C)c2cc1C	–	–	·	·	·
N#C/C(=C\Nc1ccccc1O)c1nc2ccccc2o1	·	·	–	·	–
Cc1ccc(SCC(=O)OCn2nnc3ccccc3c2=O)cc1C	·	·	–	·	–
O=C(c1cccn2c(=O)c3cc(Br)ccc3nc12)N1CCN(c2ccccn2)CC1	–	–	–	–	–
COc1ccc2cc(Br)ccc2c1CC(=O)NC(C)(C)C	·	·	–	·	–
COc1cccc(NC(=O)c2nnn(CCc3ccccc3)c2N)c1	–	31.7	–	–	–
Cc1cc(C)n(-c2nc(-n3nc(C)cc3C)c3c4c(sc3n2)COC(C)(C)C4)n1	–	26	–	–	–
CCCCn1c(NC(=O)c2ccccc2Cl)c(C#N)c2nc3ccccc3nc21	–	20.1	–	–	–
COc1ccccc1C(=O)NNC(=S)NC(=O)c1ccco1	·	·	–	·	–
COc1ccc(-c2nnc(NC(=O)c3ccc(S(=O)(=O)N4CCc5ccccc5C4)cc3)o2)cc1	13	18	–	–	–
C/C(Cl)=C/Cn1c(SCC(C)C)nc2c1c(=O)[nH]c(=O)n2C	–	35	·	–	·
CCCc1sc(N/N=C/c2ccccn2)nc1-c1ccc(Br)cc1	5.2	11	–	29	–
O=C(Nc1ccc(O)c(-c2nc3ccccc3s2)c1)c1cccs1	·	·	–	·	–
O=C(Nc1ccccc1F)c1ccc(CSc2ccccc2)o1	·	·	–	·	–
COc1ccc(-c2cc(-c3ccccc3O)[nH]n2)cc1	–	13	–	–	–
C#CCSc1nccc(-c2nn(-c3ccc(C)cc3)ccc2=O)n1	–	17	–	–	–
SMILES	HUVEC prolif 384	H69AR inhibit	HCT116 PTEN-null	Fibroblast inh	HCT116 bCat-KO
CC(=O)N1C(=O)CC(C)N(C(C)=O)c2ccc([N+](=O)[O-])cc21 (stereo not drawn)	·	·	–	·	–
CC1(C)Oc2ccccc2OC1(O)c1ccc2ccccc2n1 (stereo not drawn)	·	·	–	·	–
Cc1cc(C(=O)COC(=O)Cc2n[nH]c(=O)c3ccccc23)c(C)n1-c1ccc2c(c1)OCO2	·	·	–	·	–
O=C(COC(=O)/C=C/c1ccco1)Nc1cccc([N+](=O)[O-])c1	·	·	–	·	–
N#C/C(=C\c1ccccc1)c1nc2ncccc2[nH]1	·	·	–	·	–
CCC1Oc2ccc(C)cc2N(CC(=O)N(Cc2ccc(C)o2)C2CC(C)(C)NC(C)(C)C2)C1=O (stereo not drawn)	–	32	–	–	–
COC(=O)c1ccc2c(c1)C(C)(C)C(/C=C/c1ccccc1O)=[N+]2C	·	·	1.8	·	2.4
COc1ccc(C(=O)OCC(=O)c2cc(OC)ccc2OC)c(OC)c1	–	–	0.8	–	0.6
Cc1ccc(C(=O)c2ccc([N+](=O)[O-])cc2)cc1	–	–	–	–	–
Cc1cc(N2CCN(c3cccc(C(F)(F)F)c3)CC2)n2ncnc2n1	–	–	–	–	–
COc1ccc([N+](=O)[O-])cc1NC(=S)NC(NC(=O)C(c1ccccc1)c1ccccc1)C(Cl)(Cl)Cl (stereo not drawn)	·	·	–	·	–
Cc1cccc(N2CCN(C(=O)c3ccc(Cl)c(S(=O)(=O)N4CCc5ccccc5C4)c3)CC2)c1C	·	·	–	·	–
O=C(CCC1CCCC1)Nc1ccc([N+](=O)[O-])cn1	·	·	–	·	–
